Measurements collected from several papers.
Each line is one published result; the experiments were not run side by side.
Cell line: NCI-H460
Effect on: cell growth or viability

CCCCCCCCCCCCCCCCCCOc1ccccc1CC(=O)OCC[N+](CC)(CC)CC — inhibition (SRB; 10 µM): 65.4%
FC(F)(F)c1ccc(-c2cc(COc3cc(C(F)(F)F)nc4ccccc34)on2)cc1 — IC50 (MTS; 72 h): > 100 µM
COc1ccc(NC(=O)NCc2cn(Cc3ccc(C)cc3)nn2)cc1 — viability (CCK-8; 50 µM; 72 h): 95.5%
O=C(CSc1nc2ccccc2s1)N/N=C/c1ccc(OCC(=O)Nc2cccc(Br)c2)cc1 — IC50 (MTS; 72 h): 32.1 µM
FC(F)(F)c1cc(OCc2cc(-c3ccccn3)no2)c2ccccc2n1 — IC50 (MTS; 72 h): > 100 µM
COc1ccc(NC(=O)Nc2cccc(-c3cn(Cc4ccc(Cl)cc4)nn3)c2)cc1 — viability (CCK-8; 50 µM; 72 h): 104%
CCCCCCCCCCCCCCCCCCOc1ccc(CC(=O)OCC[N+]2(C)CCOCC2)cc1 — inhibition (SRB; 10 µM): 0.33%
Clc1ccc(-c2cc(CNc3cccc4cccnc34)on2)c(Cl)c1 — IC50 (MTS; 72 h): > 100 µM
CCCCCCCCCCCCCCCCCCOCC(COP(=O)([O-])OCC[N+](C)(C)C)OC (stereo not drawn) — inhibition (SRB; 10 µM): 53.6%
COc1ccc(NC(=O)NCc2cn(Cc3ccc(Cl)cc3)nn2)cc1 — viability (CCK-8; 50 µM; 72 h): 91.8%
O=c1cc(OCc2cc(-c3ccccc3)no2)c2ccccc2o1 — IC50 (MTS; 72 h): > 100 µM
COc1ccc(NC(=O)Nc2cccc(-c3cn(Cc4ccc(C)cc4)nn3)c2)cc1 — viability (CCK-8; 50 µM; 72 h): 102%
CCCCCCCCCCCCCCCCCCOc1ccccc1CC(=O)OCCC[N+](C)(C)C — inhibition (SRB; 10 µM): 19.9%
COc1ccc(NC(=O)Nc2cccc(-c3cn(Cc4cccc(Cl)c4)nn3)c2)cc1 — viability (CCK-8; 50 µM; 72 h): 105%
Cc1nc(NC(=O)N2CCC[C@H]2C(N)=O)sc1-c1ccnc(C(C)(C)C(F)(F)F)c1 — EC50 (ATP luminescence; 5 days): 35.1 µM
COc1ccc(NC(=O)NCc2cn(Cc3ccccc3C)nn2)cc1 — viability (CCK-8; 50 µM; 72 h): 106%
O=C(CSc1nc2ccccc2s1)N/N=C/c1ccc(OCC(=O)Nc2ccc([N+](=O)[O-])cc2)cc1 — IC50 (MTS; 72 h): > 100 µM
FC(F)(F)c1ccc(-c2cc(CNc3cccc4cccnc34)on2)cc1 — IC50 (MTS; 72 h): > 100 µM
CCCCCCCCCCCCCCCCCCOc1cccc(CC(=O)OCCC[N+](C)(C)C)c1 — inhibition (SRB; 10 µM): 4.47%
FC(F)(F)c1cc(OCc2cc(-c3ccc(Cl)cc3Cl)no2)c2ccccc2n1 — IC50 (MTS; 72 h): > 100 µM
COc1ccc(NC(=O)Nc2cccc(-c3cn(Cc4ccc(Br)cc4)nn3)c2)cc1 — viability (CCK-8; 50 µM; 72 h): 106%
CCCCCCCCCCCCCCCCCCOc1cccc(CC(=O)OCC[N+]2(C)CCCC2)c1 — inhibition (SRB; 10 µM): 4.17%
O=c1cc(OCc2cc(-c3ccc(C(F)(F)F)cc3)no2)c2ccccc2o1 — IC50 (MTS; 72 h): > 100 µM
CCCCCCCCCCCCCCCCCCOc1ccc(CC(=O)OCC[N+]2(C)CCCC2)cc1 — inhibition (SRB; 10 µM): 0.31%
c1ccc(-c2cc(CNc3cccc4cccnc34)on2)cc1 — IC50 (MTS; 72 h): > 100 µM
O=C(CSc1nc2ccccc2s1)N/N=C/c1ccc(OCC(=O)Nc2ccc(Br)cc2)cc1 — IC50 (MTS; 72 h): 14 µM
CCCCCCCCCCCCCCCCCCOc1cccc(CC(=O)OCC[N+]2(C)CCCCC2)c1 — inhibition (SRB; 10 µM): 0.88%
